Results as given in ChEMBL document CHEMBL1147862, “Studies on synthesis and pharmacological activities of 3,6-disubstituted-1,2,4-triazolo[3,4-b]-1,3,4-thiadiazoles and their dihydro analogues” (2007).

Columns and labels:
Type in all cases: functional
Bacillus subtilis [1] = experiment: Antibacterial activity against Bacillus subtilis at 20 ug/ml by agar plate diffusion technique; details: read-out: IZ
Rattus norvegicus [2] = experiment: Antiinflammatory activity in Wistar Albino rat assessed as inhibition of carrageenan-induced paw oedema at 20 mg/kg after 3 hrs relative to control
Outline: (§1)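 Wistar albino rats, 150–200 g, six per group, dosed orally with a 20 mg/kg suspension; control gets 0.1 ml 1% gum acacia. After 30 min, 0.1 ml 1% carrageenan in saline is injected subplantar into the right hind paw. Paw volume is read by plethysmograph at 0–4 h. Inhibition = 100(1 − Vtest/Vcontrol) on mean volume increase.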

Escherichia coli [3] = experiment: Antibacterial activity against Escherichia coli at 20 ug/ml by agar plate diffusion technique; details: read-out: IZ
Staphylococcus aureus [4] = experiment: Antibacterial activity against Staphylococcus aureus at 30 ug/ml by agar plate diffusion technique; details: read-out: IZ
Candida albicans [5] = experiment: Antifungal activity against Candida albicans at 20 ug/ml by paper disc method; details: read-out: IZ
Aspergillus niger [6] = experiment: Antifungal activity against Aspergillus niger at 30 ug/ml by paper disc method; details: read-out: IZ
Staphylococcus aureus [7] = experiment: Antibacterial activity against Staphylococcus aureus at 20 ug/ml by agar plate diffusion technique; details: read-out: IZ
Pseudomonas aeruginosa [8] = experiment: Antibacterial activity against Pseudomonas aeruginosa at 10 ug/ml by agar plate diffusion technique; details: read-out: IZ
Candida albicans [9] = experiment: Antifungal activity against Candida albicans at 30 ug/ml by paper disc method; details: read-out: IZ
Candida albicans [10] = experiment: Antifungal activity against Candida albicans at 10 ug/ml by paper disc method; details: read-out: IZ
Pseudomonas aeruginosa [11] = experiment: Antibacterial activity against Pseudomonas aeruginosa at 30 ug/ml by agar plate diffusion technique; details: read-out: IZ
Pseudomonas aeruginosa [12] = experiment: Antibacterial activity against Pseudomonas aeruginosa at 20 ug/ml by agar plate diffusion technique; details: read-out: IZ
Aspergillus niger [13] = experiment: Antifungal activity against Aspergillus niger at 20 ug/ml by paper disc method; details: read-out: IZ
Staphylococcus aureus [14] = experiment: Antibacterial activity against Staphylococcus aureus at 10 ug/ml by agar plate diffusion technique; details: read-out: IZ
Bacillus subtilis [15] = experiment: Antibacterial activity against Bacillus subtilis at 10 ug/ml by agar plate diffusion technique; details: read-out: IZ
Escherichia coli [16] = experiment: Antibacterial activity against Escherichia coli at 10 ug/ml by agar plate diffusion technique; details: read-out: IZ
Mus musculus [17] = experiment: Analgesic activity in Swiss mouse assessed as increase in reaction time at 20 mg/kg, po after 90 mins by Eddy's hot plate technique
Outline: (§2)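 Swiss mice of either sex, 25–35 g, placed one at a time on a hot plate held at 55 °C. End point is paw licking or jumping, whichever comes first, with a 15 s cut-off to avoid paw injury. Reaction time is recorded and reported as percent increase in reaction time.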

Rattus norvegicus [18] = experiment: Antiinflammatory activity in Wistar Albino rat assessed as inhibition of carrageenan-induced paw oedema at 20 mg/kg after 2 hrs relative to control; outline: as §1
Aspergillus niger [19] = experiment: Antifungal activity against Aspergillus niger at 10 ug/ml by paper disc method; details: read-out: IZ
Bacillus subtilis [20] = experiment: Antibacterial activity against Bacillus subtilis at 30 ug/ml by agar plate diffusion technique; details: read-out: IZ
Mus musculus [21] = experiment: Analgesic activity in Swiss mouse assessed as increase in reaction time at 20 mg/kg, po after 30 mins by Eddy's hot plate technique; outline: as §2
Mus musculus [22] = experiment: Analgesic activity in Swiss mouse assessed as increase in reaction time at 20 mg/kg, po after 60 mins by Eddy's hot plate technique; outline: as §2
Escherichia coli [23] = experiment: Antibacterial activity against Escherichia coli at 30 ug/ml by agar plate diffusion technique; details: read-out: IZ
Rattus norvegicus [24] = experiment: Antiinflammatory activity in Wistar Albino rat assessed as inhibition of carrageenan-induced paw oedema at 20 mg/kg after 4 hrs relative to control; outline: as §1
Rattus norvegicus [25] = experiment: Antiinflammatory activity in Wistar Albino rat assessed as inhibition of carrageenan-induced paw oedema at 20 mg/kg after 1 hr relative to control; outline: as §1

Row | Structure (SMILES) | zone of inhibition at 20 µg/mL (Bacillus subtilis [1]) | inhibition in vivo at 20 mg/kg (Rattus norvegicus [2]) | zone of inhibition at 20 µg/mL (Escherichia coli [3]) | zone of inhibition at 30 µg/mL (Staphylococcus aureus [4]) | zone of inhibition at 20 µg/mL (Candida albicans [5]) | zone of inhibition at 30 µg/mL (Aspergillus niger [6]) | zone of inhibition at 20 µg/mL (Staphylococcus aureus [7]) | zone of inhibition at 10 µg/mL (Pseudomonas aeruginosa [8]) | zone of inhibition at 30 µg/mL (Candida albicans [9]) | zone of inhibition at 10 µg/mL (Candida albicans [10]) | zone of inhibition at 30 µg/mL (Pseudomonas aeruginosa [11]) | zone of inhibition at 20 µg/mL (Pseudomonas aeruginosa [12]) | zone of inhibition at 20 µg/mL (Aspergillus niger [13]) | zone of inhibition at 10 µg/mL (Staphylococcus aureus [14]) | zone of inhibition at 10 µg/mL (Bacillus subtilis [15]) | zone of inhibition at 10 µg/mL (Escherichia coli [16]) | Activity (Mus musculus [17]) | inhibition in vivo at 20 mg/kg (Rattus norvegicus [18]) | zone of inhibition at 10 µg/mL (Aspergillus niger [19]) | zone of inhibition at 30 µg/mL (Bacillus subtilis [20]) | also measured
1 | COc1ccc(Cl)c(-c2nnc3sc(Cc4c[nH]c5ccccc45)nn23)c1 | 7.6 mm | 21.4% | 8.12 mm | 12.6 mm | 9.48 mm | 12.9 mm | 7.59 mm | 4.12 mm | 12.5 mm | 5.86 mm | 12.2 mm | 8.16 mm | 10.1 mm | 4.8 mm | 4.33 mm | 4.78 mm | 34.24% | 16.5% | 5.1 mm | 12.3 mm | Activity (Mus musculus [21]): 19.48%; Activity (Mus musculus [22]): 28.32%; zone of inhibition at 30 µg/mL (Escherichia coli [23]): 12.4 mm; inhibition in vivo at 20 mg/kg (Rattus norvegicus [24]): 34.7%; inhibition in vivo at 20 mg/kg (Rattus norvegicus [25]): 8.8%
2 | COc1ccc2[nH]c(C)c(Cc3nn4c(-c5ccoc5C)nnc4s3)c2c1 | 8.38 mm | 29.4% | 9.1 mm | 13.3 mm | 9.86 mm | 12.4 mm | 9.12 mm | 4.92 mm | 13.1 mm | 5.04 mm | 14.6 mm | 8.14 mm | 9.06 mm | 4.89 mm | 4.6 mm | 5.12 mm | 33.49% | 24.8% | 5.14 mm | 13.2 mm | Activity (Mus musculus [21]): 9.18%; Activity (Mus musculus [22]): 23.17%; zone of inhibition at 30 µg/mL (Escherichia coli [23]): 13.8 mm; inhibition in vivo at 20 mg/kg (Rattus norvegicus [24]): 31.2%; inhibition in vivo at 20 mg/kg (Rattus norvegicus [25]): 19.7%
3 | COc1ccc(Cl)c(-c2nnc3sc(-c4ccnc5ccccc45)nn23)c1 | 13.1 mm | 18.6% | 14.5 mm | 18.1 mm | 13.9 mm | 19.1 mm | 13.2 mm | 7.82 mm | 18 mm | 6.48 mm | 18.7 mm | 13.3 mm | 12.8 mm | 7.21 mm | 7.68 mm | 8.28 mm | 23.84% | 14.3% | 6.4 mm | 18.8 mm | Activity (Mus musculus [21]): 7.69%; Activity (Mus musculus [22]): 17.24%; zone of inhibition at 30 µg/mL (Escherichia coli [23]): 18.8 mm; inhibition in vivo at 20 mg/kg (Rattus norvegicus [24]): 20.9%; inhibition in vivo at 20 mg/kg (Rattus norvegicus [25]): 11.1%
4 | Cc1occc1-c1nnc2n1NC(c1ccco1)S2 (stereo not given) | 10.7 mm | 24.1% | 8.04 mm | 13.3 mm | 11 mm | 14.2 mm | 12.3 mm | 6.67 mm | 14.8 mm | 5.41 mm | 17.7 mm | 12.3 mm | 8.12 mm | 6.67 mm | 5.33 mm | 4.82 mm | 26.14% | 21.6% | 5.21 mm | 11.3 mm | Activity (Mus musculus [21]): 5.68%; Activity (Mus musculus [22]): 15.18%; zone of inhibition at 30 µg/mL (Escherichia coli [23]): 15.2 mm; inhibition in vivo at 20 mg/kg (Rattus norvegicus [24]): 25.9%; inhibition in vivo at 20 mg/kg (Rattus norvegicus [25]): 16.4%
5 | COc1ccc(Cl)c(-c2nnc3sc(-c4ccnc(Cl)c4)nn23)c1 | 13.8 mm | 23.5% | 12.2 mm | 18.6 mm | 13.7 mm | 18.4 mm | 13.7 mm | 7.02 mm | 19.3 mm | 7.14 mm | 19.1 mm | 12.5 mm | 11.8 mm | 6.98 mm | 7.12 mm | 6.39 mm | 23% | 20.1% | 6.64 mm | 18.6 mm | Activity (Mus musculus [21]): 7.14%; Activity (Mus musculus [22]): 17.45%; zone of inhibition at 30 µg/mL (Escherichia coli [23]): 19.2 mm; inhibition in vivo at 20 mg/kg (Rattus norvegicus [24]): 27.2%; inhibition in vivo at 20 mg/kg (Rattus norvegicus [25]): 14.4%
6 | COc1ccc(Cc2nnc3sc(-c4ccnc5ccccc45)nn23)cc1OC | 13.3 mm | 19.1% | 14.4 mm | 18.3 mm | 13.7 mm | 18 mm | 12.6 mm | 7.7 mm | 17.8 mm | 6.14 mm | 18.2 mm | 14.1 mm | 13 mm | 6.96 mm | 7.4 mm | 7.85 mm | 21.96% | 17.1% | 6.32 mm | 18.7 mm | Activity (Mus musculus [21]): 7.55%; Activity (Mus musculus [22]): 16.8%; zone of inhibition at 30 µg/mL (Escherichia coli [23]): 18.6 mm; inhibition in vivo at 20 mg/kg (Rattus norvegicus [24]): 24.8%; inhibition in vivo at 20 mg/kg (Rattus norvegicus [25]): 14.6%
7 | COc1ccc(Cc2nnc3n2NC(c2ccc([N+](=O)[O-])o2)S3)cc1OC (stereo not given) | 8.49 mm | 21.4% | 10 mm | 14 mm | 10.9 mm | 14.3 mm | 8.37 mm | 4.42 mm | 14.8 mm | 5.43 mm | 13.1 mm | 7.88 mm | 9.64 mm | 5.1 mm | 4.92 mm | 5.16 mm | 22.66% | 17.6% | 5.21 mm | 13.5 mm | Activity (Mus musculus [21]): 2.83%; Activity (Mus musculus [22]): 10.3%; zone of inhibition at 30 µg/mL (Escherichia coli [23]): 15 mm; inhibition in vivo at 20 mg/kg (Rattus norvegicus [24]): 23.7%; inhibition in vivo at 20 mg/kg (Rattus norvegicus [25]): 14.5%
8 | COc1ccc(Cl)c(-c2nnc3n2NC(c2ccc([N+](=O)[O-])o2)S3)c1 (stereo not given) | 8.71 mm | 21.7% | 10.1 mm | 14.2 mm | 11.3 mm | 14.5 mm | 8.82 mm | 4.88 mm | 15.2 mm | 5.58 mm | 13.2 mm | 7.36 mm | 9.72 mm | 5.2 mm | 5.12 mm | 5.21 mm | 23.45% | 18.5% | 5.32 mm | 13.6 mm | Activity (Mus musculus [21]): 5.71%; Activity (Mus musculus [22]): 14.1%; zone of inhibition at 30 µg/mL (Escherichia coli [23]): 15.1 mm; inhibition in vivo at 20 mg/kg (Rattus norvegicus [24]): 24.2%; inhibition in vivo at 20 mg/kg (Rattus norvegicus [25]): 15.6%
